Experimental data reported in ChEMBL document CHEMBL3774376, “Synthesis, and anticonvulsant activity of new amides derived from 3-methyl- or 3-ethyl-3-methyl-2,5-dioxo-pyrrolidin-1-yl-acetic acids” (Bioorg Med Chem, 2016).
The source made the active and inactive calls. The rule behind the calls is not given here.

Columns and labels:
Mus musculus [1] = assay: Anticonvulsant activity in CD1 albino mouse assessed as protection against maximal electroshock-induced seizures at 300 mg/kg, ip after 0.5 hrs; format: functional, organism-based
Mus musculus [2] = assay: Neurotoxicity in CD1 albino mouse assessed as acute motor impairment at 300 mg/kg, ip measured after 0.5 hrs by rotarod test; format: toxicity, organism-based; conditions: in vivo
Procedure, shortened: (§1)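 Male CD-1 mice given 30, 100 or 300 mg/kg ip in 0.5% methylcellulose, tested at 0.5 and 4 h. Motor impairment was scored as failure to keep balance for at least 1 min on a rod rotating at 10 rpm. Minimum dose causing impairment reported.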

Mus musculus [3] = assay: Neurotoxicity in CD1 albino mouse assessed as acute motor impairment at 300 mg/kg, ip after 4 hrs by rotarod test; format: toxicity, organism-based; conditions: in vivo; procedure, shortened: as §1
Mus musculus [4] = assay: Anticonvulsant activity in CD1 albino mouse assessed as protection against subcutaneous pentylenetetrazole-induced seizures at 100 to 300 mg/kg, ip after 4 hrs; format: functional; conditions: CD1, 4 h, read-out: MED
Procedure, shortened: (§2)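 Male CD-1 mice (16-26 g), compounds ip in 0.5% methylcellulose/water at 30, 100 or 300 mg/kg, 3-4 per group. At 0.5 or 4 h, pentylenetetrazole 85 mg/kg was injected sc. Protection was absence of clonic convulsions (at least 5 s) over a 30 min observation. Minimum active dose recorded.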

Mus musculus [5] = assay: Anticonvulsant activity in ip dosed CD1 albino mouse assessed as time to peak effect; format: functional
Procedure, shortened: (§3)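 Quantitation in male CD-1 mice dosed ip at the previously estimated time of peak effect. Seizures were induced by MES or by sc pentylenetetrazole 85 mg/kg; rotarod at 10 rpm assessed motor impairment. Groups of six, at least three doses giving 10-90% effect.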

Mus musculus [6] = assay: Anticonvulsant activity in CD1 albino mouse assessed as protection against maximal electroshock-induced seizures at 300 mg/kg, ip after 4 hrs; format: functional, organism-based
Mus musculus [7] = assay: Anticonvulsant activity in CD1 albino mouse assessed as protection against subcutaneous pentylenetetrazole-induced seizures at 100 to 300 mg/kg, ip after 0.5 hrs; format: functional; conditions: CD1, 0.5 h, read-out: MED; procedure, shortened: as §2
Mus musculus [8] = assay: Anticonvulsant activity in CD1 albino mouse assessed as protection against subcutaneous pentylenetetrazole-induced seizures at 300 mg/kg, ip after 0.5 hrs; format: functional, organism-based; procedure, shortened: as §2
Mus musculus [9] = assay: Anticonvulsant activity in CD1 albino mouse assessed as protection against subcutaneous pentylenetetrazole-induced seizures at 300 mg/kg, ip after 4 hrs; format: functional, organism-based; procedure, shortened: as §2
Mus musculus [10] = assay: Anticonvulsant activity in ip dosed CD1 albino mouse assessed as protection against subcutaneous pentylenetetrazole-induced seizures; format: functional; procedure, shortened: as §3
[11] = Neurotoxicity in ip dosed CD1 albino mouse assessed as acute motor impairment by rotarod test; format: toxicity, organism-based; conditions: in vivo; procedure, shortened: as §3
Mus musculus [12] = assay: Protection index, ratio of TD50 for CD1 albino mouse to ED50 for protection against subcutaneous pentylenetetrazole-induced seizures in CD1 albino mouse; procedure, shortened: as §3
Mus musculus [13] = assay: Neurotoxicity in CD1 albino mouse assessed as acute motor impairment at 100 to 300 mg/kg, ip after 0.5 hrs by rotarod test; format: toxicity, organism-based; conditions: in vivo; procedure, shortened: as §1
Mus musculus [14] = assay: Anticonvulsant activity in ip dosed CD1 albino mouse assessed as time to peak effect by 6Hz psychomotor seizure test; format: functional
Procedure, shortened: (§4)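 6-Hz corneal stimulation at 32 mA (6 Hz, 3 s) in male CD-1 mice dosed ip. Groups of six received several doses until at least three points fell between 10 and 90% protection. […] PI = TD50/ED50 (rotarod).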

Mus musculus [15] = species on record: Mus musculus; assay: Protection index, ratio of TD50 for CD1 albino mouse to ED50 for protection against 32 mA-current- for 3 secs induced seizure in CD1 albino mouse by 6Hz psychomotor seizure test; procedure, shortened: as §4
Mus musculus [16] = assay: Anticonvulsant activity in ip dosed CD1 albino mouse assessed as protection against maximal electroshock-induced seizures; format: functional
Mus musculus [17] = species on record: Mus musculus; assay: Protection index, ratio of TD50 for CD1 albino mouse to ED50 for protection against maximal electroshock-induced seizures in CD1 albino mouse; procedure, shortened: as §3
Mus musculus [18] = assay: Anticonvulsant activity in CD1 albino mouse assessed as protection against maximal electroshock-induced seizures at 100 to 300 mg/kg, ip after 0.5 hrs; format: functional; conditions: read-out: MED
Mus musculus [19] = assay: Anticonvulsant activity in ip dosed CD1 albino mouse assessed as protection against 32 mA-current- for 3 secs induced seizure by 6Hz psychomotor seizure test; format: functional; procedure, shortened: as §4
Mus musculus [20] = assay: Anticonvulsant activity in CD1 mouse assessed as protection against 32 mA-current- for 3 secs induced seizure at 100 mg/kg, ip after 0.5 hrs by 6Hz psychomotor seizure test; format: functional
Procedure, shortened: (§5)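 Male CD-1 mice given 100 mg/kg ip in 0.5% methylcellulose, four per time point. Corneal stimulation at 32 mA, 0.2 ms monopolar rectangular pulses at 6 Hz for 3 s, from a constant-current device. A mouse was protected if it resumed normal exploratory behavior within 10 s. Reported as number protected over number tested.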

Mus musculus [21] = assay: Anticonvulsant activity in CD1 mouse assessed as protection against 32 mA-current- for 3 secs induced seizure at 100 mg/kg, ip after 0.25 hrs by 6Hz psychomotor seizure test; format: functional; procedure, shortened: as §5
Mus musculus [22] = assay: Anticonvulsant activity in CD1 mouse assessed as protection against 32 mA-current- for 3 secs induced seizure at 100 mg/kg, ip after 2 hrs by 6Hz psychomotor seizure test; format: functional, organism-based; procedure, shortened: as §5
Mus musculus [23] = assay: Local anesthetic activity in CD1 albino mouse assessed prolongation of time reaction at 1 % concentration after 20 secs by tail immersion test relative to vehicle control; format: functional
Procedure, shortened: (§6)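 Compound at 1 or 2% in 0.5% methylcellulose, injected sc (0.2 ml) about 1 cm from the tail root of male CD-1 mice. After 15 min, the distal 3 cm of the tail was immersed in 50 ± 0.5 °C water and withdrawal time measured, cut off at 20 s. n=8; mean ± SEM; % prolongation relative to vehicle.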

Mus musculus [24] = assay: Neurotoxicity in CD1 albino mouse assessed as acute motor impairment at 100 to 300 mg/kg, ip after 4 hrs by rotarod test; format: toxicity, organism-based; conditions: in vivo; procedure, shortened: as §1
Mus musculus [25] = assay: Local anesthetic activity in CD1 albino mouse assessed prolongation of time reaction at 2 % concentration after 20 secs by tail immersion test relative to vehicle control; format: functional; procedure, shortened: as §6
Mus musculus [26] = assay: Anticonvulsant activity in CD1 albino mouse assessed as protection against maximal electroshock-induced seizures at 100 to 300 mg/kg, ip after 4 hrs; format: functional; conditions: read-out: MED
Rattus norvegicus = species on record: Rattus norvegicus; assay: Displacement of [3H]BTX from voltage-sensitive Na+ channel site 2 in rat cerebral cortex synaptoneurosomes at 100 uM after 60 mins by liquid scintillation spectroscopic analysis; format: tissue-based
Procedure, shortened: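 Cerebral cortex synaptoneurosomes from rat, tested at 100 µM for inhibition of specific [3H]BTX binding to the voltage-sensitive Na+ channel site 2. Reported as % inhibition of control specific binding; run commercially.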

SMILES | Activity (Mus musculus [1]) | Activity (Mus musculus [2]) | Activity (Mus musculus [3]) | minimal effective dose (Mus musculus [4]) | Time (Mus musculus [5]) | Activity (Mus musculus [6]) | minimal effective dose (Mus musculus [7]) | Activity (Mus musculus [8]) | Activity (Mus musculus [9]) | TD50 [11] | MTC (Mus musculus [13]) | Time (Mus musculus [14]) | minimal effective dose (Mus musculus [18]) | also measured
CCC1(C)CC(=O)NC1=O (configuration not stated) [ETHOSUXIMIDE] | inactive | Non-toxic | Non-toxic | 300 mg/kg | 0.25 h | inactive | 100 mg/kg | – | – | – | – | – | – | –
CCC1(C)CC(=O)N(CC(=O)N2CCN(c3ccccc3)CC2)C1=O (configuration not stated) | inactive | Non-toxic | Non-toxic | – | – | inactive | – | inactive | inactive | – | – | – | – | –
CC1CC(=O)N(CC(=O)N2CCN(c3cccc(Cl)c3Cl)CC2)C1=O (configuration not stated) | inactive | Non-toxic | Non-toxic | 100 mg/kg | 1 h | inactive | 100 mg/kg | – | – | 343 mg/kg | – | – | – | ED50 (Mus musculus [10]): 74.7 mg/kg; Ratio TD50/ED50 (Mus musculus [12]): 4.6
CCC1(C)CC(=O)N(CC(=O)N2CCN(c3cccc(Cl)c3)CC2)C1=O (configuration not stated) | inactive | Non-toxic | Non-toxic | – | – | inactive | – | inactive | inactive | – | – | – | – | –
CCC1(C)CC(=O)N(CC(=O)N2CCN(c3ccccc3Cl)CC2)C1=O (configuration not stated) | – | – | Non-toxic | – | 0.5 h | inactive | – | inactive | inactive | 132 mg/kg | 300 mg/kg | 0.5 h | 100 mg/kg | Ratio TD50/ED50 (Mus musculus [15]): 1.8; ED50 (Mus musculus [16]): 122 mg/kg; Ratio TD50/ED50 (Mus musculus [17]): 1.08; ED50 (Mus musculus [19]): 73.3 mg/kg; Activity (Mus musculus [20]): 100%
CC1CC(=O)N(CC(=O)N2CCN(c3ccccc3Cl)CC2)C1=O (configuration not stated) | – | – | Non-toxic | – | – | inactive | 300 mg/kg | – | inactive | > 500 mg/kg | 300 mg/kg | 0.25 h | 300 mg/kg | Ratio TD50/ED50 (Mus musculus [15]): >3.29; ED50 (Mus musculus [19]): 152 mg/kg; Activity (Mus musculus [21]): 100%; Activity (Mus musculus [22]): inactive
O=C1NC(=O)C(c2ccccc2)(c2ccccc2)N1 [PHENYTOIN] | – | – | – | – | 1 h | – | – | inactive | inactive | 56.9 mg/kg | 100 mg/kg | – | 30 mg/kg | Activity (Mus musculus [23]): 18%; Ratio TD50/ED50 (Mus musculus [17]): 8.56; MTC (Mus musculus [24]): 100 mg/kg; Activity (Mus musculus [25]): 84%; minimal effective dose (Mus musculus [26]): 30 mg/kg; inhibition (Rattus norvegicus): 53.9%
CC1CC(=O)N(CC(=O)N2CCN(c3ccccc3)CC2)C1=O (configuration not stated) | – | – | Non-toxic | 300 mg/kg | – | inactive | 300 mg/kg | – | – | – | 300 mg/kg | – | 300 mg/kg | –
Cc1cccc(N2CCN(C(=O)CN3C(=O)CC(C)C3=O)CC2)c1 (configuration not stated) | – | – | Non-toxic | – | – | inactive | 100 mg/kg | – | inactive | – | 300 mg/kg | – | 300 mg/kg | –
CCCC(CCC)C(=O)O [VALPROIC ACID] | – | Non-toxic | Non-toxic | – | 0.5 h | inactive | 300 mg/kg | – | inactive | – | – | 0.5 h | 300 mg/kg | –
